Source: ChEMBL document CHEMBL2057204, “Synthesis, biological evaluation, and molecular docking studies of N-((1,3-diphenyl-1H-pyrazol-4-yl)methyl)aniline derivatives as novel anticancer agents” (Bioorg Med Chem, 2012)

Assays:
MCF7 = assay: Antiproliferative activity against human MCF7 cells after 48 hrs by MTT assay; type: functional, cell-based; conditions: MCF7, 48 h
Summary of the method: (§1)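 Cells grown to log phase in RPMI 1640 with 10% FBS, diluted to 2 × 10⁴ cells/mL in complete medium and seeded into 96-well plates. Plates held 24 h at 37 °C, 5% CO₂ before compound exposure. After a 4 h incubation, absorbance read at 570 nm on a microplate reader. Three replicate wells per concentration; each assay run at least three times; IC₅₀ reported.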

B16-F10 = assay: Antiproliferative activity against mouse B16F10 cells after 48 hrs by MTT assay; type: functional, cell-based; conditions: B16-F10, 48 h; summary of the method: as §1
[1] = target: Cyclin-dependent kinase 2/cyclin E1 (Homo sapiens, UniProt P24941); assay: Inhibition of CDK2/cyclin E; type: protein-complex assay

Structure (SMILES): Fc1ccc(NCc2cn(-c3ccccc3)nc2-c2ccc(Cl)cc2)cc1
- IC50 (MCF7): 1.88 µM
- IC50 (B16-F10): 2.12 µM
- IC50 [1]: 0.98 µM

Structure (SMILES): Clc1ccc(NCc2cn(-c3ccccc3)nc2-c2ccc(Cl)cc2)cc1
- IC50 (MCF7): 2.28 µM
- IC50 (B16-F10): 2.45 µM
- IC50 [1]: 1.18 µM

Structure (SMILES): Clc1ccc(-c2nn(-c3ccccc3)cc2CNc2ccc(Br)cc2)cc1
- IC50 (MCF7): 2.62 µM
- IC50 (B16-F10): 3.01 µM
- IC50 [1]: 1.85 µM

Structure (SMILES): Cc1ccc(NCc2cn(-c3ccccc3)nc2-c2ccc(Cl)cc2)cc1
- IC50 (MCF7): 3.11 µM
- IC50 (B16-F10): 3.48 µM
- IC50 [1]: 2.08 µM

Structure (SMILES): Fc1ccc(NCc2cn(-c3ccccc3)nc2-c2ccc(Br)cc2)cc1
- IC50 (MCF7): 3.96 µM
- IC50 (B16-F10): 4.18 µM
- IC50 [1]: 2.36 µM

Structure (SMILES): Clc1ccc(NCc2cn(-c3ccccc3)nc2-c2ccc(Br)cc2)cc1
- IC50 (MCF7): 4.15 µM
- IC50 (B16-F10): 4.29 µM
- IC50 [1]: 2.56 µM

Structure (SMILES): Brc1ccc(NCc2cn(-c3ccccc3)nc2-c2ccc(Br)cc2)cc1
- IC50 (MCF7): 5 µM
- IC50 (B16-F10): 5.27 µM
- IC50 [1]: 2.78 µM

Structure (SMILES): Cc1ccc(NCc2cn(-c3ccccc3)nc2-c2ccc(Br)cc2)cc1
- IC50 (MCF7): 5.38 µM
- IC50 (B16-F10): 5.98 µM
- IC50 [1]: 3.02 µM

Structure (SMILES): Cc1ccc(-c2nn(-c3ccccc3)cc2CNc2ccc(F)cc2)cc1
- IC50 (MCF7): 5.88 µM
- IC50 (B16-F10): 5.67 µM
- IC50 [1]: 3.6 µM

Structure (SMILES): Cc1ccc(-c2nn(-c3ccccc3)cc2CNc2ccc(Cl)cc2)cc1
- IC50 (MCF7): 6.02 µM
- IC50 (B16-F10): 6.01 µM
- IC50 [1]: 3.89 µM

Structure (SMILES): Cc1ccc(-c2nn(-c3ccccc3)cc2CNc2ccc(Br)cc2)cc1
- IC50 (MCF7): 6.89 µM
- IC50 (B16-F10): 6.76 µM
- IC50 [1]: 4.15 µM

Structure (SMILES): Cc1ccc(NCc2cn(-c3ccccc3)nc2-c2ccc(C)cc2)cc1
- IC50 (MCF7): 7.26 µM
- IC50 (B16-F10): 7.38 µM
- IC50 [1]: 4.55 µM

Structure (SMILES): COc1ccc(-c2nn(-c3ccccc3)cc2CNc2ccc(F)cc2)cc1
- IC50 (MCF7): 5.98 µM
- IC50 (B16-F10): 6.58 µM
- IC50 [1]: 4.02 µM

Structure (SMILES): COc1ccc(-c2nn(-c3ccccc3)cc2CNc2ccc(Cl)cc2)cc1
- IC50 (MCF7): 6.25 µM
- IC50 (B16-F10): 7.18 µM
- IC50 [1]: 4.28 µM

Structure (SMILES): COc1ccc(-c2nn(-c3ccccc3)cc2CNc2ccc(Br)cc2)cc1
- IC50 (MCF7): 7.02 µM
- IC50 (B16-F10): 8.06 µM
- IC50 [1]: 4.96 µM

Structure (SMILES): COc1ccc(-c2nn(-c3ccccc3)cc2CNc2ccc(C)cc2)cc1
- IC50 (MCF7): 8.16 µM
- IC50 (B16-F10): 8.38 µM
- IC50 [1]: 5.06 µM

Structure (SMILES): Cn1cnc2c(NCc3ccccc3)nc(NCCO)nc21 [OLOMOUCINE]
- IC50 (MCF7): 130 µM
- IC50 (B16-F10): 105 µM
